Measurements: ChEMBL document CHEMBL1158357, “Synthesis of [1,2,4]triazolo[1,5-a]pyridines of potential PGE2 inhibitory properties” (2009)

How the values were obtained:
Rattus norvegicus [1] = assay: Antiinflammatory activity in Wistar albino rat assessed as inhibition of carrageenan-induced paw edema volume at 50 mg/kg, po administered 1 hr prior to carrageenan challenge measured after 4 hrs relative to indomethacin; type: functional; set-up: scale not given: the % may be the effect or the level left
Rattus norvegicus [2] = assay: Antiinflammatory activity in Wistar albino rat assessed as inhibition of carrageenan-induced paw edema volume at 50 mg/kg, po administered 1 hr prior to carrageenan challenge measured after 1 hr; type: functional
Rattus norvegicus [3] = assay: Antiinflammatory activity in Wistar albino rat assessed as inhibition of carrageenan-induced paw edema volume at 50 mg/kg, po administered 1 hr prior to carrageenan challenge measured after 2 hrs; type: functional
Rattus norvegicus [4] = assay: Antiinflammatory activity in Wistar albino rat assessed as inhibition of carrageenan-induced paw edema volume at 50 mg/kg, po administered 1 hr prior to carrageenan challenge measured after 4 hrs; set-up: scale not given: the % may be the effect or the level left
Rattus norvegicus [5] = assay: Antiinflammatory activity in Wistar albino rat assessed as inhibition of carrageenan-induced paw edema volume at 50 mg/kg, ip administered 1 hr prior to carrageenan challenge measured after 2 hrs; set-up: scale not given: the % may be the effect or the level left; conditions: route intraperitoneal
Rattus norvegicus [6] = assay: Antiinflammatory activity in Wistar albino rat assessed as inhibition of carrageenan-induced paw edema volume at 50 mg/kg, ip administered 1 hr prior to carrageenan challenge measured after 4 hrs; conditions: route intraperitoneal
Rattus norvegicus [7] = assay: Antiinflammatory activity in Wistar albino rat assessed as inhibition of carrageenan-induced paw edema volume at 50 mg/kg, ip administered 1 hr prior to carrageenan challenge measured after 1 hr; set-up: scale not given: the % may be the effect or the level left; conditions: route intraperitoneal
Rattus norvegicus [8] = assay: Antiinflammatory activity in Wistar albino rat assessed as inhibition of carrageenan-induced paw edema volume at 50 mg/kg, po administered 1 hr prior to carrageenan challenge measured after 3 hrs; type: functional
Rattus norvegicus [9] = assay: Antiinflammatory activity in Wistar albino rat assessed as inhibition of carrageenan-induced paw edema volume at 50 mg/kg, ip administered 1 hr prior to carrageenan challenge measured after 3 hrs; set-up: scale not given: the % may be the effect or the level left; conditions: route intraperitoneal
Rattus norvegicus [10] = assay: Antiinflammatory activity against carrageenan-induced inflammation in albino rat air pouch model assessed as PGE2 level at 50 mg/kg, po administered […] before carrageenan challenge measured after 6 hrs; type: functional
Outline: (§1)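 Male albino rats (200–250 g), 6 per group. A dorsal air pouch was made with 20 ml air s.c. on day 1, 10 ml two days later and 10 ml on day 5. Next day, rats were dosed orally in saline with a few drops of Tween 80 (controls: sterile saline), then given 2 ml 1% carrageenan in saline into the pouch. Exudate was aspirated 6 h later under ether, stored at -20 °C, and PGE2 measured by ELISA kit.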

Rattus norvegicus [11] = assay: Antiinflammatory activity against carrageenan-induced inflammation in albino rat air pouch model assessed as PGE2 level at 10 mg/kg, po administered […] before carrageenan challenge measured after 6 hrs; type: functional; outline: as §1

SMILES	Activity (Rattus norvegicus [1])	Activity (Rattus norvegicus [2])	Activity (Rattus norvegicus [3])	Activity (Rattus norvegicus [4])	Activity (Rattus norvegicus [5])	Activity (Rattus norvegicus [6])	Activity (Rattus norvegicus [7])	Activity (Rattus norvegicus [8])	Activity (Rattus norvegicus [9])	Activity (Rattus norvegicus [10])	Activity (Rattus norvegicus [11])
CCn1c([S-])n[n+]2c(N)c(C#N)c(-c3ccc(N4CCOCC4)cc3)c(C#N)c12	81.1%	0.118 mL	0.232 mL	55%	30.1%	0.317 mL	43%	0.322 mL	38.1%		
Cn1c([S-])n[n+]2c(N)c(C#N)c(-c3ccccc3OCCOc3ccccc3-c3c(C#N)c(N)[n+]4nc([S-])n(C)c4c3C#N)c(C#N)c12	86.4%	0.097 mL	0.293 mL	58.6%	11.7%	0.292 mL	53.1%	0.37 mL	28.8%		
CN1CCN(c2ccc(-c3c(C#N)c(N)[n+]4nc([S-])n(C)c4c3C#N)cc2)CC1	54%	0.172 mL	0.287 mL	36.6%	13.6%	0.447 mL	16.9%	0.322 mL	38.1%		
Cn1c([S-])n[n+]2c(N)c(C#N)c(-c3ccc(N4CCOCC4)cc3)c(C#N)c12	67%	0.203 mL	0.275 mL	45.4%	17.2%	0.385 mL	1.9%	0.303 mL	41.7%		
CCn1c([S-])n[n+]2c(N)c(C#N)c(-c3ccc(N4CCCCC4)cc3)c(C#N)c12	90.6%	0.142 mL	0.11 mL	61.4%	66.9%	0.272 mL	31.4%	0.23 mL	55.8%		
N#Cc1c(-c2ccc(N3CCOCC3)cc2)c(C#N)c2n(Cc3ccccc3)c([S-])n[n+]2c1N	58%	0.207 mL	0.328 mL	39.3%	1.2%	0.428 mL	0%	0.485 mL	6.7%		
Cn1c([S-])n[n+]2c(N)c(C#N)c(-c3ccccc3OCCCOc3ccccc3-c3c(C#N)c(N)[n+]4nc([S-])n(C)c4c3C#N)c(C#N)c12	110.9%	0.19 mL	0.257 mL	75.2%	22.6%	0.175 mL	8.2%	0.307 mL	41%	92.17 pg/mL	
COc1ccc2c(c1)c(CC(=O)O)c(C)n2C(=O)c1ccc(Cl)cc1 [INDOMETHACIN]		0.09 mL	0.158 mL	67.8%	52.4%	0.227 mL	56.5%	0.18 mL	65.4%		98.33 pg/mL
C=CCn1c([S-])n[n+]2c(N)c(C#N)c(-c3ccc(N4CCCCC4)cc3)c(C#N)c12	101%	0.16 mL	0.307 mL	68.5%	7.5%	0.222 mL	22.7%	0.338 mL	35%	94.5 pg/mL	
Cn1c([S-])n[n+]2c(N)c(C#N)c(-c3ccc(N4CCCCC4)cc3)c(C#N)c12	75.4%	0.202 mL	0.298 mL	51.1%	10.2%	0.345 mL	2.4%	0.353 mL	32.1%		
C=CCn1c([S-])n[n+]2c(N)c(C#N)c(-c3ccc(N4CCOCC4)cc3)c(C#N)c12	89.4%	0.188 mL	0.268 mL	60.6%	19.3%	0.278 mL	9.2%	0.387 mL	25.6%		
N#Cc1c(-c2ccc(N3CCCCC3)cc2)c(C#N)c2n(Cc3ccccc3)c([S-])n[n+]2c1N	99.4%	0.192 mL	0.325 mL	67.4%	2.1%	0.23 mL	7.2%	0.313 mL	39.8%	102.33 pg/mL	
CCn1c([S-])n[n+]2c(N)c(C#N)c(-c3ccccc3OCCOc3ccccc3-c3c(C#N)c(N)[n+]4nc([S-])n(CC)c4c3C#N)c(C#N)c12	114%	0.188 mL	0.232 mL	77.3%	30.1%	0.16 mL	9.2%	0.312 mL	40%	87.67 pg/mL	
